Tests used:
BGC-823 = assay: Cytotoxicity against human gastric carcinoma BGC823 cells assessed as reduction in optical density by MTT assay; type: functional, cell-based
In short: (§1)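 Cells were cultured in RPMI-1640 with 10% (v/v) fetal calf serum, 100 µg ml-1 penicillin and 100 µg ml-1 streptomycin at 37 °C in humidified 5% CO2. Compounds were dissolved in DMSO, with final DMSO at 2% (v/v) or lower. MTT staining was used, with three replicate wells per point. IC50 is the concentration giving a 50% drop in optical density versus untreated cells.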

Mus musculus [1] = assay: Neurotoxicity in C57BL/6 mouse at 1 to 500 mg/kg, ip for 14 days; type: toxicity, organism-based; parameters: dose 1-500 mg/kg, route intraperitoneal; settings: in vivo, 336 h
In short: (§2)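 Healthy C57BL/6 mice (9–12 weeks, 18–22 g) were fasted overnight with free access to water. Each received a single i.p. dose of 1.0–500 mg kg-1 in 0.5% CMC-Na, 10 mice per group (5 male, 5 female). Mice were watched continuously for 2 h, intermittently to 24 h, then occasionally to 14 days for tremor, twitch, jumping and supination. At day 14 they were killed and heart, liver and kidneys were examined macroscopically.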

A-375 = assay: Cytotoxicity against human malignant melanoma A375 cells assessed as reduction in optical density by MTT assay; type: functional, cell-based; in short: as §1
Mus musculus [2] = assay: Toxicity in C57BL/6 mouse assessed as maximum weight loss at 10 mg/kg, ip; type: organism-based; parameters: dose 10 mg/kg, route intraperitoneal; settings: in vivo
[3] = Antitumor activity in mouse Sarcoma 180 cells inoculated mouse assessed as tumor inhibition rate at one fifth of LD50 concentration once a day for consecutive 7 days by ip; type: functional; parameters: scale not given: the % may be the effect or the level left
In short: (§3)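 Each tumour line was first grown in mice for 7 days, then harvested. Viable cells (2 × 10^6 per mouse) were injected s.c. into the armpit. Dosing began 24 h later: i.p., about one fifth of LD50, daily for 7 days, 10 female mice per group. […] Body weight was recorded every 3 days. Tumours were excised and weighed on day 21 to give inhibition rate.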

[4] = Acute toxicity in ip treated C57BL/6 mouse for 14 days; type: organism-based; settings: in vivo
In short: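 C57BL/6 mice (9–12 weeks, 18–22 g) were fasted overnight with free water. They received single i.p. doses of 1.0–500 mg kg-1 in 0.5% CMC-Na, 10 mice per group (5 male, 5 female). Mice were watched continuously for 2 h, then intermittently to 24 h, then occasionally to 14 days. Heart, liver and kidneys were checked macroscopically. LD50 was derived graphically.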

769-P = assay: Cytotoxicity against human renal carcinoma 769-P cells assessed as reduction in optical density by MTT assay; type: functional, cell-based; in short: as §1
SK-OV-3 = assay: Cytotoxicity against human ovary adenocarcinoma SKOV3 cells assessed as reduction in optical density by MTT assay; type: functional, cell-based; settings: SK-OV-3, Female gonad; in short: as §1
KB = assay: Cytotoxicity against human epidermoid carcinoma of the nasopharynx KB cells assessed as reduction in optical density by MTT assay; type: functional, cell-based; in short: as §1
CT26 = assay: Antitumor activity in mouse CT26 colon cancer cells inoculated mouse assessed as tumor inhibition rate at one fifth of LD50 concentration once a day for consecutive 7 days by ip; type: functional; parameters: scale not given: the % may be the effect or the level left; in short: as §3
[5] = Antitumor activity in mouse Lewis lung cancer cells inoculated mouse assessed as tumor inhibition rate at one fifth of LD50 concentration once a day for consecutive 7 days by ip; type: functional, Cancer cell lines; parameters: scale not given: the % may be the effect or the level left; in short: as §3
Mus musculus [6] = assay: Toxicity in C57BL/6 mouse assessed as liver damage at 1 to 500 mg/kg, ip for 14 days; type: organism-based; parameters: dose 1-500 mg/kg, route intraperitoneal; settings: in vivo, 336 h; in short: as §2
Mus musculus [7] = assay: Toxicity in C57BL/6 mouse assessed as heart damage at 1 to 500 mg/kg, ip for 14 days; type: organism-based; parameters: dose 1-500 mg/kg, route intraperitoneal; settings: in vivo, 336 h; in short: as §2
Mus musculus [8] = assay: Toxicity in C57BL/6 mouse assessed as maximum weight loss at 40 mg/kg, ip; type: organism-based; parameters: dose 40 mg/kg, route intraperitoneal; settings: in vivo
In short: (§4)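 Tumor-bearing mice, 10 females per group, were inoculated s.c. in the armpit with 2 × 10^6 viable tumor cells. Compound was given i.p. once daily for 7 consecutive days, starting 24 h after inoculation. […] Body weight was recorded every 3 days until sacrifice on day 21.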

Mus musculus [9] = assay: Toxicity in C57BL/6 mouse assessed as kidney damage at 1 to 500 mg/kg, ip for 14 days; type: organism-based; parameters: dose 1-500 mg/kg, route intraperitoneal; settings: in vivo, 336 h; in short: as §2
B16 = assay: Antitumor activity in mouse B16 melanoma cell lines cells inoculated mouse assessed as tumor inhibition rate at one fifth of LD50 concentration once a day for consecutive 7 days by ip; type: functional; parameters: scale not given: the % may be the effect or the level left; in short: as §3
Mus musculus [10] = assay: Toxicity in C57BL/6 mouse assessed as maximum weight loss at 50 mg/kg, ip; type: organism-based; parameters: dose 50 mg/kg, route intraperitoneal; settings: in vivo
H22 = assay: Antitumor activity in mouse H22 liver cancer cells inoculated mouse assessed as tumor inhibition rate at one fifth of LD50 concentration once a day for consecutive 7 days by ip; type: functional; parameters: scale not given: the % may be the effect or the level left; in short: as §3
Mus musculus [11] = assay: Toxicity in C57BL/6 mouse assessed as maximum weight loss at 7.5 mg/kg, ip; type: organism-based; parameters: dose 7.5 mg/kg, route intraperitoneal; settings: in vivo
Mus musculus [12] = assay: Toxicity in C57BL/6 mouse assessed as maximum weight loss at 30 mg/kg, ip; type: organism-based; parameters: dose 30 mg/kg, route intraperitoneal; settings: in vivo; in short: as §4

SMILES | IC50 (BGC-823) [µM] | Activity (Mus musculus [1]) | IC50 (A-375) [µM] | Activity (Mus musculus [2]) [%] | Activity [3] [%] | LD50 at 336 h [4] [mg/kg] | IC50 (769-P) [µM] | IC50 (SK-OV-3) [µM] | IC50 (KB) [µM] | Activity (CT26) [%] | Activity [5] [%] | Activity (Mus musculus [6]) | Activity (Mus musculus [7]) | Activity (Mus musculus [8]) [%] | Activity (Mus musculus [9]) | Activity (B16) [%] | Activity (Mus musculus [10]) [%] | Activity (H22) [%] | Activity (Mus musculus [11]) [%] | Activity (Mus musculus [12]) [%]
CCOC(=O)c1cc2c(cn1)[nH]c1ccccc12 | > 200 | Non-toxic | > 200 | 11.8 | 35.2 | 32.6 | 175 | 92.6 | > 200 |  |  |  |  |  |  |  |  |  |  | 
COc1cc(-c2nccc3c4ccccc4n(CCCCCCn4c5ccccc5c5ccnc(-c6cc(OC)c(OC)c(OC)c6)c54)c23)cc(OC)c1OC | > 200 | Non-toxic | 5.9 |  |  | 200 | 16.8 | > 200 | > 200 | 45.8 | 43.3 | Non-toxic | Non-toxic | 7.2 | Non-toxic |  |  |  |  | 
c1cncc(-c2nccc3c4ccccc4n(CCCCCCn4c5ccccc5c5ccnc(-c6cccnc6)c54)c23)c1 | 14.1 | Non-toxic | 5.3 |  | 40.5 |  | > 200 | 14.9 | 13.3 | 50.6 | 43.2 | Non-toxic | Non-toxic |  | Non-toxic | 24.3 | 11.9 | 35 |  | 
COc1ccc2c(c1)[nH]c1c(C)nccc12 [HARMINE] | 63.2 | Toxic | 72.5 |  | 15.3 |  | 48.9 | 74.6 | 57.8 |  | 34.1 |  |  |  |  |  |  |  | 8.5 | 
c1ccc2c(c1)c1ccncc1n2CCCCCn1c2ccccc2c2ccncc21 | 23.5 | Non-toxic | 10.2 |  | 43.8 |  | 15.3 | > 200 | > 200 | 48.6 | 42.5 | Non-toxic | Non-toxic |  | Non-toxic | 26.1 |  | 40.4 |  | 10
COc1ccc2c3ccnc(C)c3n(CCCCn3c4cc(OC)ccc4c4ccnc(C)c43)c2c1 | 75.7 | Non-toxic | 6.2 | 7.7 |  |  | 65.6 | 7.1 | 2.8 | 45.5 | 38.1 | Non-toxic | Non-toxic |  | Non-toxic |  |  |  |  | 
c1ccc2c(c1)c1ccncc1n2CCCCCCn1c2ccccc2c2ccncc21 | 13.8 | Non-toxic | 10.8 |  |  | 200 | 12.8 | 38.9 | 13.9 | 32.4 | 37.7 | Non-toxic | Non-toxic | 15 | Non-toxic | 24.8 |  | 31.2 |  | 
O=P1(N(CCCl)CCCl)NCCCO1 (centres undefined) [CYCLOPHOSPHAMIDE ANHYDROUS] |  |  |  |  | 85.6 |  |  |  |  | 97.2 | 97.8 |  |  |  |  | 86.5 | 7.7 | 83.8 |  | 
Cc1nccc2c3ccc(OC(C)C)cc3n(CCCCCCn3c4cc(OC(C)C)ccc4c4ccnc(C)c43)c12 | 194 | Non-toxic | 18.5 |  | 40.6 |  | 95.4 | 17.1 | 19.8 | 51.2 | 49.6 | Non-toxic | Non-toxic | 10.2 | Non-toxic | 20.5 |  | 39.7 |  | 

Source: ChEMBL document CHEMBL2311304, “Design, synthesis and in vitro and in vivo antitumor activities of novel bivalent β-carbolines” (Eur J Med Chem, 2013)
